This note sets out measurements from ChEMBL document CHEMBL4184218, “Design, synthesis and biological evaluation of new carbazole derivatives as anti-cancer and anti-migratory agents” (Bioorg Med Chem, 2018).

Activity calls are given as the source filed them. The rule behind the calls is not given here.

The test system of one data set is MDA-MB-231. The data set can be described thus: Growth inhibition of human MDA-MB-231 cells after 24 hrs by SRB assay. The following applies: MDA-MB-231, 24 h. Type of data set: functional. An outline of the steps:
(§1)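 Sulforhodamine B growth assay in MCF-7 or MDA-MB-231 breast cancer cells after 24 h of compound treatment. GI50 is the concentration giving 50% inhibition of proliferation, with an upper test limit of 50 µM. Values are the mean of triplicate experiments.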
In general terms: Sulforhodamine B stains cellular protein and so reports cell mass.
For orientation: GI50 means the concentration that inhibits growth by half. For `CCn1c2ccccc2c2cc(NC(=O)c3ccccc3C(=O)NCCO)ccc21`, the GI50 is greater than 50 µM.
On the same count and under the same terms, with `CCn1c2ccccc2c2cc(C(=O)Nc3cccnc3N3CCOCC3)ccc21` the figure was greater than 50 µM.
The same measure, in the same setting: with `CCN(CC)CCCC(C)NC(=O)c1cccnc1Nc1ccc2c(c1)c1ccccc1n2CC` (configuration not stated) the figure was 18 µM; with `CCN(CC)CCNC(=O)c1cccnc1Nc1ccc2c(c1)c1ccccc1n2CC`, 18 µM.
The same measure, in the same setting: for `CCn1c2ccccc2c2cc(NC(=O)c3nccnc3C(=O)NCCCN3CCOCC3)ccc21` the value was greater than 50 µM.
`CCn1c2ccccc2c2cc(NC(=O)c3cccnc3NCCCN3CCOCC3)ccc21` gave a GI50 of 19 µM.
The same measure, in the same setting: with `CCn1c2ccccc2c2cc(Nc3ncccc3C(=O)Nc3cc(OC)c(OC)c(OC)c3)ccc21` the figure was greater than 50 µM.
On the same count and under the same terms, for `CCn1c2ccccc2c2cc(Nc3ncccc3C(=O)NCCCn3ccnc3)ccc21` the value was greater than 50 µM; for `CCn1c2ccccc2c2cc(Nc3ccnc(NCCCN4CCOCC4)n3)ccc21`, 15 µM; for `CCn1c2ccccc2c2cc(NC(=O)c3cccnc3N3CCOCC3)ccc21`, greater than 50 µM.
The same measure, in the same setting: for `CCn1c2ccccc2c2cc(Nc3ncccc3NC(=O)c3cccnc3)ccc21` the value was 31 µM; for `CCn1c2ccccc2c2cc(NC(=O)c3nccnc3C(=O)NCCOC)ccc21`, greater than 50 µM; for `CCn1c2ccccc2c2cc(NC(=O)c3nccnc3C(=O)NCCCn3ccnc3)ccc21`, greater than 50 µM.
For `CCn1c2ccccc2c2cc(NC(=O)c3cccnc3N3CCN(c4ccccc4)CC3)ccc21`, the concentration for 50% growth inhibition (GI50) was greater than 50 µM.
In the case of `CCn1c2ccccc2c2cc(NC(=O)c3ccccc3C(=O)NCCOC)ccc21`, the GI50 was greater than 50 µM.
`CCn1c2ccccc2c2cc(NC(=O)c3nccnc3C(=O)NCCN3CCOCC3)ccc21`: the GI50 is greater than 50 µM.
The same measure, in the same setting: with `CCn1c2ccccc2c2cc(Nc3ncccc3C(=O)NCCCN3CCOCC3)ccc21` the figure was greater than 50 µM; with `CCn1c2ccccc2c2cc(C(=O)Nc3cccnc3NCCCN3CCOCC3)ccc21`, 39 µM.
Take `CCn1c2ccccc2c2cc(Nc3ncccc3NC(=O)CCN3CCCCC3)ccc21`: halving of growth (GI50) required 23 µM.
Take `CCn1c2ccccc2c2cc(Nc3ncccc3C(=O)NCCN3CCN(C(=O)OC(C)(C)C)CC3)ccc21`: the GI50 was greater than 50 µM.
On the same count and under the same terms, with `CCn1c2ccccc2c2cc(NC(=O)c3cccnc3N3CCN(C(C)=O)CC3)ccc21` the figure was greater than 50 µM.

The target in the next data set is Ras-related C3 botulinum toxin substrate 1 (Homo sapiens, UniProt P63000, G15A). The data set can be described thus: Inhibition of Vav2 binding to Rac1 G15A mutant in human MDA-MB-231 cells after 1 hr by pull down assay. Type of data set: cell-based.
Settings: not given
The IC50 is the concentration at which inhibition is half-maximal. `CCn1c2ccccc2c2cc(Nc3ccnc(NCCCN4CCOCC4)n3)ccc21` had a half-maximal inhibitory concentration (IC50) of 1.1 µM.

The test system of the next data set is MCF7. As to the kind of experiment: Growth inhibition of human MCF7 cells after 24 hrs by SRB assay. The following applies: MCF7, 24 h. It is filed as functional. An outline of the steps:
as §1
On to `CCn1c2ccccc2c2cc(NC(=O)c3ccccc3C(=O)NCCO)ccc21`, for which the 50% growth inhibitory concentration (GI50) was greater than 50 µM.
Same read-out and setting: for `CCn1c2ccccc2c2cc(C(=O)Nc3cccnc3N3CCOCC3)ccc21` the value was greater than 50 µM.
Same read-out and setting: for `CCN(CC)CCCC(C)NC(=O)c1cccnc1Nc1ccc2c(c1)c1ccccc1n2CC` (configuration not stated) the value was 13 µM; for `CCN(CC)CCNC(=O)c1cccnc1Nc1ccc2c(c1)c1ccccc1n2CC`, 14 µM.
The same measure, in the same setting: for `CCn1c2ccccc2c2cc(NC(=O)c3nccnc3C(=O)NCCCN3CCOCC3)ccc21` the value was greater than 50 µM.
Turning to `CCn1c2ccccc2c2cc(NC(=O)c3cccnc3NCCCN3CCOCC3)ccc21`, the GI50 was greater than 50 µM.
For the molecule `CCn1c2ccccc2c2cc(Nc3ncccc3C(=O)Nc3cc(OC)c(OC)c(OC)c3)ccc21`, the 50% growth inhibitory concentration (GI50) was greater than 50 µM.
In turn, `CCn1c2ccccc2c2cc(Nc3ncccc3C(=O)NCCCn3ccnc3)ccc21` showed a 50% growth inhibitory concentration (GI50) of 27 µM.
Consider `CCn1c2ccccc2c2cc(Nc3ccnc(NCCCN4CCOCC4)n3)ccc21`, for which the GI50 worked out at 14 µM.
The same measure, in the same setting: for `CCn1c2ccccc2c2cc(NC(=O)c3cccnc3N3CCOCC3)ccc21` the value was greater than 50 µM; for `CCn1c2ccccc2c2cc(Nc3ncccc3NC(=O)c3cccnc3)ccc21`, 41 µM.
Still for that read-out and setting: for `CCn1c2ccccc2c2cc(NC(=O)c3nccnc3C(=O)NCCOC)ccc21` the value was greater than 50 µM; for `CCn1c2ccccc2c2cc(NC(=O)c3nccnc3C(=O)NCCCn3ccnc3)ccc21`, greater than 50 µM.
Same read-out and setting: for `CCn1c2ccccc2c2cc(NC(=O)c3cccnc3N3CCN(c4ccccc4)CC3)ccc21` the value was greater than 50 µM; for `CCn1c2ccccc2c2cc(NC(=O)c3ccccc3C(=O)NCCOC)ccc21`, greater than 50 µM.
Take `CCn1c2ccccc2c2cc(NC(=O)c3nccnc3C(=O)NCCN3CCOCC3)ccc21`: the GI50 is greater than 50 µM.
Take `CCn1c2ccccc2c2cc(Nc3ncccc3C(=O)NCCCN3CCOCC3)ccc21`: the concentration for 50% growth inhibition (GI50) turned out to be 28 µM.
On the same count and under the same terms, with `CCn1c2ccccc2c2cc(C(=O)Nc3cccnc3NCCCN3CCOCC3)ccc21` the figure was 32 µM; with `CCn1c2ccccc2c2cc(Nc3ncccc3NC(=O)CCN3CCCCC3)ccc21`, 15 µM; with `CCn1c2ccccc2c2cc(Nc3ncccc3C(=O)NCCN3CCN(C(=O)OC(C)(C)C)CC3)ccc21`, greater than 50 µM.
Same read-out and setting: for `CCn1c2ccccc2c2cc(NC(=O)c3cccnc3N3CCN(C(C)=O)CC3)ccc21` the value was greater than 50 µM.

A further data set relates to MCF-10A. As to the kind of experiment: Growth inhibition of human MCF10A cells up to 36 uM after 24 hrs by CellTiter 96 aqueous one solution cell proliferation assay. Type of data set: cell-based.
Settings: not given
Take `CCn1c2ccccc2c2cc(C(=O)Nc3cccnc3N3CCOCC3)ccc21`: the “growth inhibition (GI)” value is given as “Non-Toxic”.

In the next data set the test system is MDA-MB-231. As to the kind of experiment: Anti-migratory activity against human MDA-MB-231 cells assessed as reduction in cell migration at 5 uM after 24 hrs by scratch wound-healing assay relative to control. Type of data set: functional. Further details: scale not given: the % may be the effect or the level left.
Settings: not given
Regarding `CCn1c2ccccc2c2cc(Nc3ccnc(NCCCN4CCOCC4)n3)ccc21`, the Activity is 17%.

System in a further data set: not listed separately
As to the kind of experiment: Growth inhibition of human MCF10A cells at 10 uM after 24 hrs by MTT assay relative to control. It is filed as cell-based, MCF-10A. The following applies: read-out: GI. (Tetrazolium assays rely on reduction of a dye to a coloured formazan, in cell work by metabolically active cells.)
Consider `CCn1c2ccccc2c2cc(Nc3ccnc(NCCCN4CCOCC4)n3)ccc21`, for which the inhibition at 24 h, 10 µM stood at 50%.

In the next data set the target is Ras-related C3 botulinum toxin substrate 1 (Homo sapiens) (UniProt P63000). The data set can be described thus: Inhibition of Rac1 in human MDA-MB-435 cells assessed as reduction in Rac-GTP level atv 250 nM after 24 hrs by ELISA-based pull down assay. Type of data set: cell-based.
Settings: not given
On to `CCn1c2ccccc2c2cc(C(=O)Nc3cccnc3N3CCOCC3)ccc21`, for which the inhibition turned out to be 55%.

The test system of the next data set is MDA-MB-231. The data set can be described thus: Anti-migratory activity against human MDA-MB-231 cells assessed as cell migration at 10 uM after 12 hrs by scratch wound-healing assay. Type of data set: functional, cell-based.
Settings: not given
An outline of the steps: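 Scratch wound-healing assay in MDA-MB-231 cells with test compounds at 10 µM against vehicle (0.02% DMSO). Wounds were photographed at 0, 12 and 24 h. Migration was taken as the distance travelled from the scratch edge toward its centre, relative to control. Values are the average of three independent experiments.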
For the molecule `CCn1c2ccccc2c2cc(C(=O)Nc3cccnc3N3CCOCC3)ccc21`, the outcome was Active.
Still for that read-out and setting: with `CCn1c2ccccc2c2cc(NC(=O)c3cccnc3N3CCOCC3)ccc21` the entry was “Active”.

Another data set relates to MCF-10A. As to the kind of experiment: Cytotoxicity against human MCF10A cells assessed as reduction in cell viability at 30 to 50 uM after 24 hrs by CellTiter 96 aqueous one solution cell proliferation assay. Type of data set: cell-based.
Settings: not given
Regarding `CCn1c2ccccc2c2cc(C(=O)Nc3cccnc3N3CCOCC3)ccc21`, the Activity result is “Non-Toxic”.

Another data set addresses Ras-related C3 botulinum toxin substrate 1 (Homo sapiens) (UniProt P63000). As to the kind of experiment: Inhibition of Rac1 in human MDA-MB-231 cells assessed as reduction in Rac-GTP level at 250 nM after 24 hrs by ELISA-based pull down assay. It is filed as cell-based.
Settings: not given
Background: In an ELISA, binding on a coated surface is turned into a signal by an enzyme label.
With `CCn1c2ccccc2c2cc(C(=O)Nc3cccnc3N3CCOCC3)ccc21`, the inhibition came to 55%.

The target is the same in another data set. As to the kind of experiment: Inhibition of Rac1 in human MDA-MB-435 cells assessed as reduction in phosphorylation at Thr423 residue at 2 uM after 24 hrs by Western blot analysis. Type of data set: cell-based.
Settings: not given
As to `CCn1c2ccccc2c2cc(Nc3ccnc(NCCCN4CCOCC4)n3)ccc21`, the inhibition is 60%.
